From ChEMBL document CHEMBL5046272, “Discovery of Potent, Selective, and In Vivo Efficacious AKT Kinase Protein Degraders via Structure-Activity Relationship Studies” (J Med Chem, 2022)
Values belong to the molecule of their own block, whether it stands above or below them. Active and inactive are the calls of the source. No cut-off for these calls is given here.

Legend:
[1] = target: T1, von Hippel-Lindau disease tumor suppressor/AKT (Homo sapiens) (UniProt P31751+Q9Y243+P31749+P40337); assay: Protac activity at VHL/AKT in human BT-474 cells assessed as reduction in total AKT protein level at 1 to 10 uM measured after 24 hrs by Western blot analysis; type: cell-based; conditions: dose 1-10 µM
Outline: (§1)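 BT474 cells treated 24 h at 1, 5 or 10 μM, alongside AZD5363 (1 μM) and the matching E3 ligand VHL-1 or pomalidomide (1 μM). Lysates in urea/SDS sample buffer were run on 4–12% Bis-Tris gels and blotted to PVDF. Blots probed for total AKT, P-AKT S473, P-PRAS40 T246 and P-S6 S240/244, with β-actin loading control and chemiluminescent detection.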

[2] = Protac activity at CRBN/AKT in human BT-474 cells assessed as inhibition of downstream signalling by measuring reduction in PRAS40 phosphorylation at T246 residue at 1 to 10 uM measured after 24 hrs Western blot analysis; conditions: dose 1-10 µM
[3] = Protac activity at CRBN/AKT in human BT-474 cells assessed as reduction in AKT protein level at 1 to 10 uM measured after 24 hrs by Western blot analysis; conditions: dose 1-10 µM
[4] = Protac activity at CRBN/AKT in human BT-474 cells assessed as reduction in AKT protein level at 10 uM measured after 24 hrs by Western blot analysis
BT-474 = assay: Inhibition of colony formation in human BT-474 cells at 0.1 to 10 uM incubated for 14 days by replacing culture medium for every 2 days by crystal violet staining based assay; type: functional, cell-based; conditions: dose 0.1-10 µM, time 14.0 day
Outline: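 BT474 cells cultured 14 days with compound. Medium plus compound was replaced every 2 days. Viable cells were then stained with 0.5% crystal violet.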

[5] = target: RAC-alpha serine/threonine-protein kinase (Homo sapiens, UniProt P31749); assay: Binding affinity to DNA-tagged AKT1 (unknown origin) assessed as dissociation constant by q-PCR based competitive binding assay
Chain of RAC-alpha serine/threonine-protein kinase (P31749 whole entry): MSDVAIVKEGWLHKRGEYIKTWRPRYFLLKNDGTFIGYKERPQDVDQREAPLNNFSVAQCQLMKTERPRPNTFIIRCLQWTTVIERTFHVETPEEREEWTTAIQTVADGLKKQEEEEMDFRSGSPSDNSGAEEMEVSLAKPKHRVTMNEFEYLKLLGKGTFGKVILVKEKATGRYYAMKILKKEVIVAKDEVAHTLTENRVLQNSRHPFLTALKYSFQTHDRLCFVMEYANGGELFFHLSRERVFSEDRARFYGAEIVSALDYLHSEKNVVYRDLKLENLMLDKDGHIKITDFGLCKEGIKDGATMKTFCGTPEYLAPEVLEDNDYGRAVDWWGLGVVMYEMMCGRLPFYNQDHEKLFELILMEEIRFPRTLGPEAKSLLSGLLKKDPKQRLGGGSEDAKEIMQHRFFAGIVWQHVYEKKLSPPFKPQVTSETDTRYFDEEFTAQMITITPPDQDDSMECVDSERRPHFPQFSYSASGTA
Outline: (§2)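 KINOMEscan competition binding: DNA-tagged kinase competes between test compound and an immobilized active-site ligand, with bound kinase read by qPCR of the tag. Kd fitted from an 11-point threefold dilution series (top 30 μM) plus three DMSO control points, run in duplicate.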

[6] = target: RAC-gamma serine/threonine-protein kinase (Homo sapiens, UniProt Q9Y243); assay: Binding affinity to DNA-tagged AKT3 (unknown origin) assessed as dissociation constant by q-PCR based competitive binding assay; outline: as §2
Chain of RAC-gamma serine/threonine-protein kinase (Q9Y243 whole entry): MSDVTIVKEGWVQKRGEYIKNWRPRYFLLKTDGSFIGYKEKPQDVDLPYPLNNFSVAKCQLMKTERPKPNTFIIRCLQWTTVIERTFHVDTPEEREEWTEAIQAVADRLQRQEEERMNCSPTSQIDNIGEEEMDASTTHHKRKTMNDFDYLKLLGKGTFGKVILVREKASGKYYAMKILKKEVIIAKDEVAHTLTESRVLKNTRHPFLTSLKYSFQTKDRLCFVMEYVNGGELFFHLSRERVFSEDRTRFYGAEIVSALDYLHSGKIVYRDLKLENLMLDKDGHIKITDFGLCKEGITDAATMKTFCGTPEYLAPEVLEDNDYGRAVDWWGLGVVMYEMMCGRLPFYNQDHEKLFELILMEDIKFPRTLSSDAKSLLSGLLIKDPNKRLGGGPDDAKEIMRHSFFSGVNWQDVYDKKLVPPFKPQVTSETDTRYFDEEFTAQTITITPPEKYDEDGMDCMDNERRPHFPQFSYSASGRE

[7] = target: T1, von Hippel-Lindau disease tumor suppressor/AKT (Homo sapiens); assay: Protac activity at VHL/AKT in human BT-474 cells assessed as inhibition of downstream signalling by measuring reduction in PRAS40 phosphorylation at T246 residue at 5 uM measured after 24 hrs Western blot analysis; type: cell-based; outline: as §1
PC-3 = assay: Antiproliferative activity against human PC-3 cells assessed as inhibition of cell growth measured after 5 days by IncuCyte zoom live cell analysis; type: functional; conditions: PC-3, 120 h, time 5 day
Outline: (§3)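 Cells grown in DMEM with 10% FBS at 37 °C, 5% CO₂. Seeded at 1–3 × 10³ cells/well in triplicate with serial compound dilutions for 5 days. Growth was taken as confluence from IncuCyte phase-contrast images of live cells. Three independent experiments.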

MDA-MB-468 = assay: Antiproliferative activity against human MDA-MB-468 cells assessed as cell growth by measured after 5 days by IncuCyte zoom live cell analysis; type: functional; conditions: MDA-MB-468, 120 h, time 5 day; outline: as §3

Activity [1]: Active
Compound: Cc1ncsc1-c1ccc(CNC(=O)[C@@H]2C[C@@H](O)CN2C(=O)[C@@H](NC(=O)COCC(=O)N2CCN(CC[C@H](NC(=O)C3(N)CCN(c4ncnc5[nH]ccc45)CC3)c3ccc(Cl)cc3)CC2)C(C)(C)C)cc1

Activity [4]: Active
Compound: NC1(C(=O)N[C@@H](CCN2CCN(C(=O)CCOCCNc3cccc4c3C(=O)N(C3CCC(=O)NC3=O)C4=O)CC2)c2ccc(Cl)cc2)CCN(c2ncnc3[nH]ccc23)CC1 (stereo partly specified)

Activity [1]: inactive
Compound: Cc1ncsc1-c1ccc(CNC(=O)[C@@H]2C[C@@H](O)CN2C(=O)[C@@H](NC(=O)CCOCCC(=O)N2CCN(CC[C@H](NC(=O)C3(N)CCN(c4ncnc5[nH]ccc45)CC3)c3ccc(Cl)cc3)CC2)C(C)(C)C)cc1

Activity [1]: inactive
Compound: Cc1ncsc1-c1ccc(CNC(=O)[C@@H]2C[C@@H](O)CN2C(=O)[C@@H](NC(=O)CCOCCOCCOCCOCCC(=O)N2CCN(CC[C@H](NC(=O)C3(N)CCN(c4ncnc5[nH]ccc45)CC3)c3ccc(Cl)cc3)CC2)C(C)(C)C)cc1

Activity [1]: inactive
Compound: Cc1ncsc1-c1ccc(CNC(=O)[C@@H]2C[C@@H](O)CN2C(=O)[C@@H](NC(=O)COCCOCCOCC(=O)N2CCN(CC[C@H](NC(=O)C3(N)CCN(c4ncnc5[nH]ccc45)CC3)c3ccc(Cl)cc3)CC2)C(C)(C)C)cc1

Activity [1]: inactive
Compound: Cc1ncsc1-c1ccc(CNC(=O)[C@@H]2C[C@@H](O)CN2C(=O)[C@@H](NC(=O)CCC(=O)N2CCN(CC[C@H](NC(=O)C3(N)CCN(c4ncnc5[nH]ccc45)CC3)c3ccc(Cl)cc3)CC2)C(C)(C)C)cc1

Activity [1]: inactive
Compound: Cc1ncsc1-c1ccc(CNC(=O)[C@@H]2C[C@@H](O)CN2C(=O)[C@@H](NC(=O)CCOCCOCCC(=O)N2CCN(CC[C@H](NC(=O)C3(N)CCN(c4ncnc5[nH]ccc45)CC3)c3ccc(Cl)cc3)CC2)C(C)(C)C)cc1

Activity [1]: inactive
Compound: Cc1ncsc1-c1ccc(CNC(=O)[C@@H]2C[C@@H](O)CN2C(=O)[C@@H](NC(=O)CCOCCOCCOCCOCCOCCC(=O)N2CCN(CC[C@H](NC(=O)C3(N)CCN(c4ncnc5[nH]ccc45)CC3)c3ccc(Cl)cc3)CC2)C(C)(C)C)cc1

Activity [1]: inactive
Compound: Cc1ncsc1-c1ccc(CNC(=O)[C@@H]2C[C@@H](O)CN2C(=O)[C@@H](NC(=O)COCCOCC(=O)N2CCN(CC[C@H](NC(=O)C3(N)CCN(c4ncnc5[nH]ccc45)CC3)c3ccc(Cl)cc3)CC2)C(C)(C)C)cc1

Activity [1]: inactive
Compound: Cc1ncsc1-c1ccc(CNC(=O)[C@@H]2C[C@@H](O)CN2C(=O)[C@@H](NC(=O)CCOCCOCCOCCC(=O)N2CCN(CC[C@H](NC(=O)C3(N)CCN(c4ncnc5[nH]ccc45)CC3)c3ccc(Cl)cc3)CC2)C(C)(C)C)cc1

inhibition [7]: inactive | Activity [1]: Active
Compound: Cc1ncsc1-c1ccc(CNC(=O)[C@@H]2C[C@@H](O)CN2C(=O)[C@@H](NC(=O)CCCCCC(=O)N2CCN(CC[C@H](NC(=O)C3(N)CCN(c4ncnc5[nH]ccc45)CC3)c3ccc(Cl)cc3)CC2)C(C)(C)C)cc1

inhibition [7]: inactive | Activity [1]: Active
Compound: Cc1ncsc1-c1ccc(CNC(=O)[C@@H]2C[C@@H](O)CN2C(=O)[C@@H](NC(=O)CCCCC(=O)N2CCN(CC[C@H](NC(=O)C3(N)CCN(c4ncnc5[nH]ccc45)CC3)c3ccc(Cl)cc3)CC2)C(C)(C)C)cc1

Activity [1]: inactive
Compound: Cc1ncsc1-c1ccc(CNC(=O)[C@@H]2C[C@@H](O)CN2C(=O)[C@@H](NC(=O)COCCOCCOCCOCCOCC(=O)N2CCN(CC[C@H](NC(=O)C3(N)CCN(c4ncnc5[nH]ccc45)CC3)c3ccc(Cl)cc3)CC2)C(C)(C)C)cc1

Kd [5]: 0.15 µM | Kd [6]: 2.9 µM
Compound: Cc1ncsc1-c1ccc(CNC(=O)[C@@H]2C[C@@H](OCc3ccccc3)CN2C(=O)[C@@H](NC(=O)CCCCCCCCCCC(=O)N2CCN(CC[C@H](NC(=O)C3(N)CCN(c4ncnc5[nH]ccc45)CC3)c3ccc(Cl)cc3)CC2)C(C)(C)C)cc1

Activity [1]: inactive
Compound: Cc1ncsc1-c1ccc(CNC(=O)[C@@H]2C[C@@H](O)CN2C(=O)[C@@H](NC(=O)CCCC(=O)N2CCN(CC[C@H](NC(=O)C3(N)CCN(c4ncnc5[nH]ccc45)CC3)c3ccc(Cl)cc3)CC2)C(C)(C)C)cc1

Activity [3]: inactive
Compound: NC1(C(=O)N[C@@H](CCN2CCN(C(=O)CCNc3cccc4c3C(=O)N(C3CCC(=O)NC3=O)C4=O)CC2)c2ccc(Cl)cc2)CCN(c2ncnc3[nH]ccc23)CC1 (stereo partly specified)

Further lines, the molecule ahead of its results:

Compound: NC1(C(=O)N[C@@H](CCN2CCN(C(=O)CCCNc3cccc4c3C(=O)N(C3CCC(=O)NC3=O)C4=O)CC2)c2ccc(Cl)cc2)CCN(c2ncnc3[nH]ccc23)CC1 (stereo partly specified)
inhibition [2]: Active | Activity [3]: Active

Compound: Cc1ncsc1-c1ccc(CNC(=O)[C@@H]2C[C@@H](O)CN2C(=O)[C@@H](NC(=O)CCCCCCCCCC(=O)N2CCN(CC[C@H](NC(=O)C3(N)CCN(c4ncnc5[nH]ccc45)CC3)c3ccc(Cl)cc3)CC2)C(C)(C)C)cc1
inhibition (BT-474): Active

Compound: NC1(C(=O)N[C@@H](CCN2CCN(C(=O)CCCCCNc3cccc4c3C(=O)N(C3CCC(=O)NC3=O)C4=O)CC2)c2ccc(Cl)cc2)CCN(c2ncnc3[nH]ccc23)CC1 (stereo partly specified)
inhibition [2]: Active | Activity [3]: Active

Compound: NC1(C(=O)N[C@@H](CCN2CCN(C(=O)CCOCCOCCOCCOCCOCCCc3cccc4c3C(=O)N(C3CCC(=O)NC3=O)C4=O)CC2)c2ccc(Cl)cc2)CCN(c2ncnc3[nH]ccc23)CC1 (stereo partly specified)
Activity [4]: inactive | inhibition (BT-474): inactive

Compound: CN1C(=O)CCC(N2C(=O)c3cccc(NCCOCCOCCOCCOCCOCCC(=O)N4CCN(CC[C@H](NC(=O)C5(N)CCN(c6ncnc7[nH]ccc67)CC5)c5ccc(Cl)cc5)CC4)c3C2=O)C1=O (stereo partly specified)
Kd [5]: 0.0055 µM | Kd [6]: 0.023 µM

Compound: NC1(C(=O)N[C@@H](CCN2CCN(C(=O)CCOCCOCCOCCOCCOCCNc3cccc4c3CN(C3CCC(=O)NC3=O)C4=O)CC2)c2ccc(Cl)cc2)CCN(c2ncnc3[nH]ccc23)CC1 (stereo partly specified)
Activity [4]: inactive

Compound: NC1(C(=O)N[C@@H](CCN2CCN(C(=O)CCCCCCNc3cccc4c3C(=O)N(C3CCC(=O)NC3=O)C4=O)CC2)c2ccc(Cl)cc2)CCN(c2ncnc3[nH]ccc23)CC1 (stereo partly specified)
Activity [3]: inactive

Compound: NC1(C(=O)N[C@@H](CCN2CCN(C(=O)CCOCCOCCOCCOCCOCCOc3cccc4c3C(=O)N(C3CCC(=O)NC3=O)C4=O)CC2)c2ccc(Cl)cc2)CCN(c2ncnc3[nH]ccc23)CC1 (stereo partly specified)
Activity [4]: inactive | inhibition (BT-474): inactive

Compound: Cc1ncsc1-c1ccc(CNC(=O)[C@@H]2C[C@@H](O)CN2C(=O)[C@@H](NC(=O)CCCCCCCCCCCC(=O)N2CCN(CC[C@H](NC(=O)C3(N)CCN(c4ncnc5[nH]ccc45)CC3)c3ccc(Cl)cc3)CC2)C(C)(C)C)cc1
inhibition (BT-474): Active

Compound: NC1(C(=O)N[C@@H](CCN2CCN(C(=O)CCCCCCCNc3cccc4c3C(=O)N(C3CCC(=O)NC3=O)C4=O)CC2)c2ccc(Cl)cc2)CCN(c2ncnc3[nH]ccc23)CC1 (stereo partly specified)
Activity [3]: inactive

Compound: NC1(C(=O)N[C@@H](CCN2CCN(C(=O)CCOCCOCCOCCOCCOCCNc3cccc4c3C(=O)N(C3CCC(=O)NC3=O)C4=O)CC2)c2ccc(Cl)cc2)CCN(c2ncnc3[nH]ccc23)CC1 (stereo partly specified)
GI50 (PC-3): 10.8 µM | GI50 (MDA-MB-468): 4.8 µM

Compound: Cc1ncsc1-c1ccc([C@H](C)NC(=O)[C@@H]2C[C@@H](O)CN2C(=O)[C@@H](NC(=O)CCCCCCCCCC(=O)N2CCN(CC[C@H](NC(=O)C3(N)CCN(c4ncnc5[nH]ccc45)CC3)c3ccc(Cl)cc3)CC2)C(C)(C)C)cc1
inhibition (BT-474): Active

Compound: NC1(C(=O)N[C@@H](CCN2CCN(C(=O)CNc3cccc4c3C(=O)N(C3CCC(=O)NC3=O)C4=O)CC2)c2ccc(Cl)cc2)CCN(c2ncnc3[nH]ccc23)CC1 (stereo partly specified)
Activity [3]: inactive

Compound: NC1(C(=O)N[C@@H](CCO)c2ccc(Cl)cc2)CCN(c2nc[nH]c3nccc2-3)CC1 [CAPIVASERTIB]
GI50 (PC-3): 6.5 µM | GI50 (MDA-MB-468): 3.8 µM

Compound: NC1(C(=O)N[C@@H](CCN2CCN(C(=O)CCCCNc3cccc4c3C(=O)N(C3CCC(=O)NC3=O)C4=O)CC2)c2ccc(Cl)cc2)CCN(c2ncnc3[nH]ccc23)CC1 (stereo partly specified)
Activity [3]: Active
